Test results from the RNAGym collection of RNA variant scans (doi:10.1126/science.aae0568).
Variants at the floor of the assay were thinned out.

B1: tRNA (parent)
chain: GUUCCGUUGGCGUAAUGGUAACGCGUCUCCCUCCUAAGGAGAAGACUGCGGGUUCGAGUCCCGUACGGAACG

Variants of: B1
Assay: yeast fitness relative to wild type (ratio to wild type); higher = fitter; tRNA-Arg(CCU), competitive growth, 37 C, YPD
In short: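 Variants of the tRNA-Arg(CCU) gene, chemically synthesised with a 3% per-site mutation rate at 69 sites, were placed at the native genomic locus in Saccharomyces cerevisiae. The pooled strains were competed in YPD at 37°C for 24 hours in six parallel replicates. Gene amplicons from the start population and from each end population were read by 100-nucleotide paired-end sequencing. Darwinian fitness relative to wild type came from changes in genotype frequencies; genotypes needed ≥ 100 starting reads, and estimates < 0.5 were set to 0.5.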

Variant	yeast fitness
U3A A15G U35C G52A	0.525
U3A A14U C46U U53A	≤ 0.5
U3A C4U U13A A36U C62A C66U	≤ 0.5
U3A A37U A42G	≤ 0.5
U3A A21C C24G C49U A65C	≤ 0.5
U3A C4U U7A C24U C60U	≤ 0.5
U3A A20C U32A A70G	≤ 0.5
U3A A42G U53A	≤ 0.5
U3A C4U C11A U53A A65U	≤ 0.5
U3A A20G C22U G44C	≤ 0.5
U2G U47C	0.992
U3A A57G A69U	0.983
U3A A20G G44A C49A U59A	≤ 0.5
U3A A14C A20C U28A C29G U32C G39A A57C	≤ 0.5
U3A A15U	0.695
U3A A21G C33G C34G	≤ 0.5
U3A A15U U28G C55A A70U	0.779
U3A A42G C66U	0.595
U3A A14G G23C A65C	≤ 0.5
U3A A14G C24G A42C	0.54
U3A C4U G25C G58C	≤ 0.5

Variant	yeast fitness
U3A A14G G23C U32A G52C	≤ 0.5
U3A C4A U8C C29G A37C A70C	≤ 0.5
U3A A15C C22G U32C G41A	≤ 0.5
U3A C4G C60G G67A	≤ 0.5
U3A C4G G9A C11G U53A C66U	≤ 0.5
U3A C4U U7A C24U C46G A65G	≤ 0.5
U3A A14U A57U	≤ 0.5
U3A A21G	0.926
U3A A21U	0.71
U3A A21C	0.768
U3A C4A U16A C30G U53C G67U	≤ 0.5
U3A C4A U16A C30G U53C G67A	0.604
U2G U53A	0.532
U3A A15G U35C G52A G58C C66U	≤ 0.5
U3A A36U U53G	0.619
U3A A15G U47G	0.794
U3A A43G	0.919
U2G U28A U32C C49G G52A	≤ 0.5
U2G U28A C33U C46G	≤ 0.5
U3A A15G U19A G41A G50A	≤ 0.5
U3A A20C U32A	≤ 0.5

Variant	yeast fitness
U3A A45U C46G G52A G68C	≤ 0.5
U3A A45U A69U	0.788
U3A A21U U28A A42C A57G C66A	≤ 0.5
U3A C4A U16A A36C G48A G67A	≤ 0.5
U3A C4A U8C C31U A37U G48C C66U	≤ 0.5
U3A A40C U47A G68C	≤ 0.5
U2G U28G G68C	≤ 0.5
U3A C4U U13A A36U C66U	0.641
U3A C4A U16A C30G U53C C66U A70G	≤ 0.5
U3A C4G U59A A65C A70C	≤ 0.5
U3A A21C C24G C61U	≤ 0.5
U3A C4U U7A C24U U35C C49U C61G	≤ 0.5
U3A A14G A15G A20U A37G G41A	0.525
U3A A20G G56A	0.707
U3A A40G C55G	0.813
U3A A45G	1
U3A A45C	0.88
U3A A21C C24G	0.507
U3A A14C C46G	≤ 0.5
U3A A14C C46U	≤ 0.5
U3A A21U G23C A43C	≤ 0.5

Variant	yeast fitness
U3A A20U A37G	0.608
U3A A14U	0.731
U2G U35A A40U A57U	≤ 0.5
U2G U59A	0.851
U2G U59C	0.848
U2G U28G U59A	≤ 0.5
U3A C4A U8C C29G C33G A42G G48A	≤ 0.5
U3A A21C A36U G58A	≤ 0.5
U2G U32G A42U	≤ 0.5
U3A C5A A65U	≤ 0.5
U3A A21C C24G G63A	≤ 0.5
U3A A21G C66U A70C	0.794
U3A A21G C31A G48C	≤ 0.5
U3A C4A U19C C27U C46A C62G A69U	≤ 0.5
U3A A40G C49U	0.54
U3A A20G A43U C55G C61U	≤ 0.5
U3A A40C	0.635
U3A A40G	0.888
U3A C4G G6A U26G A70U	≤ 0.5
U3A A45C C62G	≤ 0.5
